# Key:
# [1] = biological target: T1, Cholesteryl ester transfer protein (Homo sapiens, UniProt P11597); test: Inhibition of CETP-mediated BODIPY-labeled cholesteryl ester transfer after 45 mins by FRET analysis
# T1 sequence (P11597 whole entry): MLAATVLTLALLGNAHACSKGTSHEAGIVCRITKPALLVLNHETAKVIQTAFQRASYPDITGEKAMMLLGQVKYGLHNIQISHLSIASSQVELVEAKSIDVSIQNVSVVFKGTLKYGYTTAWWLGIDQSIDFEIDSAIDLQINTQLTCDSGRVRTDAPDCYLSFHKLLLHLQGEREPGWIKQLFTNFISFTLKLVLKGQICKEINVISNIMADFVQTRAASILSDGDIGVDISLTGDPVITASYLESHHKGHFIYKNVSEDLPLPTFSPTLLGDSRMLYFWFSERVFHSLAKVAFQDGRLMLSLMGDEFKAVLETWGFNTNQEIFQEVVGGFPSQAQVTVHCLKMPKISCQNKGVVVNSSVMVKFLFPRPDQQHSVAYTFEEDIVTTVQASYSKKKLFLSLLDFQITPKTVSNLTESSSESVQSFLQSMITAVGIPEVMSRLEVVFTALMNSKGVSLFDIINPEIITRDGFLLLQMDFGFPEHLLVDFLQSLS
# Method in brief: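 Fluorescence transfer assay of cholesteryl ester transfer by CETP. IC50 taken from 10-point titrations, reported as the average of three or more titrations, the average of two, or a single titration.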
# Mus musculus = species on record: Mus musculus; test: (§1) Clearance in mouse; format: ADME, organism-based; conditions: in vivo
# [2] = Oral bioavailability in mouse; format: ADME, organism-based; conditions: in vivo
# [3] = Volume of distribution in mouse; format: ADME, organism-based; conditions: in vivo
# [4] = biological target: T2, Cholesteryl ester transfer protein (Homo sapiens) (UniProt P11597); test: Inhibition of CETP-mediated BODIPY-labeled cholesteryl ester transfer at 100 uM after 45 mins by FRET analysis
# T2 sequence (whole entry): T1 sequence (P11597 whole entry)
# [5] = as §1; format: ADME, organism-based; conditions: in vivo
compound,measurement,setting,value
COc1ccc(C(C)C)cc1-c1ccc(C(F)(F)F)cc1CN1C[C@@H](c2ccccc2)OC1=O,IC50,[1],0.293 µM
COc1ccc(C(C)C)cc1-c1ccc(C(F)(F)F)cc1CN1C[C@H](c2ccccc2)OC1=O,IC50,[1],37.2 µM
COC(=O)N(Cc1ccccc1)Cc1cc(C(F)(F)F)ccc1-c1cc(C(C)C)ccc1OC,IC50,[1],27.3 µM
COc1ccc(C(C)C)cc1-c1ccc(C(F)(F)F)cc1CN1C[C@@H](c2cc(C(F)(F)F)cc(C(F)(F)F)c2)OC1=O,clearance,Mus musculus,31.6 mL/min/kg
same,bioavailability,[2],4%
same,Vd,[3],3.4 L/kg
COc1ccc(C(C)C)cc1-c1ccc(C(F)(F)F)cc1CN1C[C@H](c2cc(C(F)(F)F)cc(C(F)(F)F)c2)OC1=O,inhibition,[4],< 50%
COc1ccc(C(C)C)cc1-c1ccc(C(F)(F)F)cc1CN1C(=O)OCC1c1cc(C(F)(F)F)cc(C(F)(F)F)c1 (racemic),IC50,[1],14.2 µM
COc1ccc(C(C)C)cc1-c1ccc(C(F)(F)F)cc1CN1CC(c2cc(C(F)(F)F)cc(C(F)(F)F)c2)OC1=O (racemic),IC50,[1],0.133 µM
COC(=O)N(Cc1cc(C(F)(F)F)cc(C(F)(F)F)c1)Cc1cc(C(F)(F)F)ccc1-c1cc(C(C)C)ccc1OC,clearance,[5],12.8 mL/min/kg
same,bioavailability,[2],5%
same,Vd,[3],3.3 L/kg
